HTRA1 inhibitor = HTRA1 (human) protease inhibition. 340,000 compounds, 0.5% hits. inhibition, % at 5.96 µM. recombinant HTRA1, FP-rhodamine activity-based probe, fluorescence polarization. Q92743; in the data active = inhibition above about 36%;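 note: 0% = enzyme with DMSO and 100% = wells lacking enzyme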
TCR-CD3 inh = inhibitors of human TCR-CD3 interaction. inhibition, % at 9.4 µM. TAMRA-labeled TCR probe fluorescence, biochemical. 360,000 compounds, 0.37% hits; in the data active = inhibition above about 19%;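 note: recombinant mutant TCR 2C K166C tagged with TAMRA read by polarization; 0% = receptor in buffer alone and 100% = receptor with positive control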
mABHD4 FP = inhibits mouse alpha/beta hydrolase domain 4. 370,000 compounds, 0.54% hits. inhibition, % at 8.92 µM. purified mABHD4, FP-Rh probe fluorescence polarization;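 active = inhibition exceeding the mean over every tested compound plus 3 SD, cut at about 30% in these data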;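 note: 0% = plate median of compound wells and 100% = S159A mutant with DMSO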
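Assay system: mouse ABHD4 enzyme, wild type / Also added: fluorescent activity-based probe FP-Rh / Doses: single nominal dose of 8.92 µM, 0.89% DMSO final / Timing: 45 min compound pre-incubation plus 60 min probe step, 25 °C / Signal: FP readout, ex 525 nm / em 598 nm / Control set: S159A mutant/DMSO as 100%, compound-well median as 0%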
DDE Tn7 FP inh = DD(E)-Tn7 binding inhibition, primary FP screen | 370,000 compounds, 0.13% hits | FP displacement of FITC-Tn7 peptide from fibrin DD(E); 0% = median of compound wells per plate | inhibition, % at 8.3 µM | AID 720508 | P02675;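 active = inhibition above the mean of compounds falling within the control limits plus 3 SD of them, cut at about 14% in these data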;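 note: 0% = plate median of compound wells and 100% = 10 µM Aha-Tn7 peptide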
Target sequence (P02675 whole entry, looked up): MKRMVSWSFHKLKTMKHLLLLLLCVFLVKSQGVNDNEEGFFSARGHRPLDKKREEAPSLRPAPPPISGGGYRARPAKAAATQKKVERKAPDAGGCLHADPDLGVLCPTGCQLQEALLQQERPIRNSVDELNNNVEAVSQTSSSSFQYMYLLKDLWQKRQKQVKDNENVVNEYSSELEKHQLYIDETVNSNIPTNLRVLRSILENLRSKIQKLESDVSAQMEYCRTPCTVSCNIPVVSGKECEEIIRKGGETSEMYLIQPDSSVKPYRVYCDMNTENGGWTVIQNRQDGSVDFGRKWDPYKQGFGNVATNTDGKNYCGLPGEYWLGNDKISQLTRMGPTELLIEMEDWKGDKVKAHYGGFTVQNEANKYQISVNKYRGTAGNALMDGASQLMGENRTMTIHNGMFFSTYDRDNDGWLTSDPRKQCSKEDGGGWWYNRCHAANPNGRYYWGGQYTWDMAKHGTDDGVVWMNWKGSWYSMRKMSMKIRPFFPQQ
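Assay system: human fibrin DD(E). Input: DD(E) 2 µM final. Medium: Tris buffer with calcium and detergent, pH 7.8. Compound dosing: single point at 8.3 µM. Timing: 10 min plus 3 h, room temperature. Technique: fluorescence polarization of the labelled Tn7 tracer. Read-out: percent inhibition. Replicates: singlicate testing.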
SIAE primary = human SIAE inhibition, primary screen. SIAE FP-Rh probe binding, fluorescence polarization. 370,000 compounds, 0.69% hits. inhibition, % at 9.66 µM. Q9HAT2;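 active = inhibition above a cutoff: mean of compounds within the control limits plus 3 SD of those, cut at about 17% in these data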;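 note: 0% = plate median of compound wells and 100% = probe without SIAE protein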
DDE Tn6 FP inh = disrupts Tn6 cyclic peptide binding to fibrin D-Dimer-E complex; inhibition, % at 8.3 µM; AID 720509; P02675; 370,000 compounds, 0.21% hits; Fibrin DD(E) TRITC-Tn6 fluorescence polarization displacement;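 active = inhibition above a per-campaign cutoff: mean of compounds within control limits plus 3 SD, cut at about 15% in these data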;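 note: 0% = median of all compound wells on the plate and 100% = blocking peptide control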
ABHD4 confirm = confirmation of mouse ABHD4 inhibitors; shares compounds with mABHD4 FP; purified mABHD4, FP-Rh probe fluorescence polarization; inhibition, % at 8.92 µM; 1,800 compounds, 55% hits; AID 720658;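 active = mean inhibition across replicates above the hit cutoff set in the primary screen, cut at about 30% in these data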;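 note: 0% = wild-type ABHD4 with DMSO and 100% = catalytically dead S159A mutant with DMSO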
An asterisk follows results filed as active; nt = no result shown. A selection: hits, their analogues and other compounds. The true share with any hit is near 1.8%.

SMILES | HTRA1 inhibitor | TCR-CD3 inh | mABHD4 FP | DDE Tn7 FP inh | SIAE primary | DDE Tn6 FP inh | ABHD4 confirm
C#CCCN([C@H](C(=O)OC)C(C)C)S(=O)(=O)c1ccccc1Br | nt | nt | -3 | -1 | 2 | 7 | nt
O=C(Nc1c(-c2ccccc2)nc2ncccn12)C1CC1 | nt | nt | 0 | -7 | 0 | -4 | nt
CCNC(=O)/C(C#N)=C/c1c(N2CCCCCC2)nc2c(C)cccn2c1=O | 3 | 8 | 1 | 5 | 1 | 0 | nt
C=CCN(C)CC#Cc1ccc(OC)cc1 | nt | nt | 0 | 4 | 1 | -2 | nt
COC(=O)[C@]12C[C@H](CC(=O)N3CCCC3)C(=O)N(CCC3=CCCCC3)C1=C[C@H](C(C)C)O[C@@H]2C1CC1 | nt | nt | 6 | 4 | -4 | -2 | nt
CN(CCCOC(=O)c1cc2ccccc2o1)C1CN(Cc2cn(Cc3ccc([N+](=O)[O-])cc3)nn2)S(=O)(=O)C1 (configuration not stated) | nt | nt | -1 | -5 | -3 | 6 | nt
O=C1CC(c2ccco2)=Nc2ccccc2N1 | 4 | 3 | 2 | 5 | 0 | 7 | nt
COC(=O)[C@]1(C#N)CC(=O)N(C)[C@@H]1c1ccccc1 | nt | nt | -2 | -4 | -5 | 2 | nt
Cc1cccc(C(=O)Nc2nc3ncccn3c2-c2ccc(F)c(F)c2)c1 | nt | nt | -3 | -3 | 0 | 1 | nt
CC(C)C[C@@H]1COc2cc(Br)ccc2S(=O)(=O)N1Cc1cn(Cc2ccccc2)nn1 | nt | nt | 0 | -5 | 3 | 1 | nt
CCN(Cc1ccccc1)c1ccc(/C=N/N=C(N)N)cc1 | 23 | 0 | 46* | -6 | 6 | 1 | 62*
Cc1cc(NN=Cc2ccccn2)nc2ccccc12 | nt | -4 | 43* | -5 | 2 | -2 | 27
CCOC(=O)C1=C(C)NC2=C(C(=O)c3ccccc32)C1c1ccc(O)cc1 (configuration not stated) | 22 | -8 | 43* | -2 | 5 | -3 | 49*
CCOc1cc(-c2cn(S(=O)(=O)c3cccc4nsnc34)nc2N)cc(OCC)c1OCC | -4 | 0 | 31* | -6 | 4 | 0 | 51*
CC1=Nc2nc(N3CCCCC3)c(C#N)c3c4c(nc(c23)N1)N(c1ccc(C(C)C)cc1)C(=O)C4 | 2 | 5 | 44* | 2 | 6 | -1 | 42*
CCc1ccc(/C=C/C(=O)NC2=NCCS2)cc1 | nt | nt | -6 | -1 | -2 | 2 | nt
Nc1[nH]n(-c2ccccc2)c(=O)c1N=Nc1ccc2c(c1)OCCO2 | 28 | 6 | 30* | -4 | 9 | -3 | 28
c1ccc2c(c1)Nc1cc3ccccc3cc1S2 | 6 | -1 | 10 | -7 | 1 | 1 | nt
COCc1cc(N2CCN(C(=O)OC(C)(C)C)C[C@@H]2C)ccc1N1CC[C@@H](O)C1 | nt | 12 | 32* | -6 | 15 | 4 | 25
Cc1cc(-c2n[nH]c(=S)n2N=Cc2ccc(-c3ccccc3)cc2)n[nH]1 | nt | nt | -1 | -7 | 5 | -1 | nt
CCCCNS(=O)(=O)CC1NCc2ccc(C)cc21 (configuration not stated) | nt | nt | 0 | -3 | -1 | 7 | nt
COC(=O)c1ccc(N2NC(=O)/C(=C/c3ccc(OC)c(OC)c3)C2=O)cc1 | 3 | -2 | 6 | -2 | -18 | 3 | nt
CC(C)CNC(=O)OCc1cn(Cc2cc(F)cc(F)c2)nn1 | nt | nt | 4 | 2 | -1 | -2 | nt
CCOC(=O)C1CCN(C2=C(NS(=O)(=O)c3ccc(Cl)cc3)C(=O)c3ccccc3C2=O)CC1 | 29 | 3 | 41* | -2 | 7 | 0 | 58*
Cc1ccc(C=Nn2c(-c3n[nH]c4c3CCC4)n[nH]c2=S)o1 | nt | nt | 0 | 3 | 4 | -4 | nt
SMILES | HTRA1 inhibitor | TCR-CD3 inh | mABHD4 FP | DDE Tn7 FP inh | SIAE primary | DDE Tn6 FP inh | ABHD4 confirm
CCCCNc1c(-c2cccc(SC3CCCCC3)c2)nc2ccc(Cl)cn12 | -13 | -2 | 2 | -7 | -3 | 10 | nt
Cc1cc([N+](=O)[O-])ccc1N=Nc1c(N)[nH]n(-c2ccccc2)c1=O | 3 | 8 | 30* | 5 | 9 | 0 | 41*
CCOc1ccc(NC2=CC(=O)C(=O)c3ccccc32)cc1 | 25 | 10 | 32* | 2 | 13 | 0 | 27
Cn1ccc2c(/C=C/c3ccc(F)cc3)cc3c(c21)C1CCC3C1 (configuration not stated) | nt | -1 | 45* | 6 | 6 | 1 | 38*
COc1ccc(N/N=C/c2c(C(=O)O)ccc3ccccc23)cc1 | 8 | 5 | 20 | -2 | -3 | -8 | nt
O=C(O)c1ccccc1Nc1cccc(OCc2ccc3ccccc3n2)c1 | -3 | 4 | 36* | 6 | 11 | 2 | 33*
Cc1ccc(C)c(S(=O)(=O)/N=C2\C=C(NS(=O)(=O)c3ccccc3)C(=O)c3ccccc32)c1 | 13 | -7 | 46* | 5 | -4 | -4 | 58*
COc1ccc(-c2cc(-c3nnc(SCC(=O)N4CCOCC4)n3N)[nH]n2)cc1 | nt | nt | 1 | -1 | 5 | 0 | nt
Cn1c(SCC(=O)N/N=C/c2ccccn2)nnc1-c1ccccc1 | 2 | -4 | -5 | 6 | -1 | 4 | nt
CN(C)CCOc1ccc(-c2c(-c3ccsc3)sc3ccccc23)cc1 | -21 | -6 | 34* | -7 | 16 | 0 | 39*
Cc1cccc(N=Cc2cc3c(cc2[N+](=O)[O-])OCO3)c1 | 40* | 2 | 41* | 4 | 12 | 5 | 26
Nc1ccc(C(=O)Nc2ccc3c(O)cc(S(=O)(=O)O)cc3c2)cc1 | 6 | 7 | 36* | 3 | -16 | -7 | 25
Cc1ccc(NC(=O)C2CCN(c3nnc(-n4cccc4)s3)CC2)cc1C | nt | nt | -6 | 4 | 7 | 2 | nt
Cc1ccc2nc(CSc3nc(C)cc(C)c3C#N)[nH]c2c1 | -4 | 5 | 44* | 4 | 3 | 5 | 15
COc1ccc(/C=C/C(=O)Nc2cccnc2Cl)cc1 | 8 | 9 | 97* | 6 | -4 | -1 | -4
CCc1ccc(Nc2ccc(C(=O)O)cc2[N+](=O)[O-])cc1 | 0 | 7 | 55* | -13 | 2 | 0 | 69*
O=C(COc1ccccc1)Nc1cccc(-c2nn[nH]n2)c1 | 6 | -14 | -5 | 2 | 4 | -3 | nt
COc1ccc2c(c1)CNC2CS(=O)(=O)NCCc1ccccc1 (configuration not stated) | nt | nt | -2 | -3 | -3 | 1 | nt
C/C(C=NNC(=O)CSc1nnc(-c2ccccc2)n1-c1ccc(C)cc1)=C\c1ccco1 | nt | nt | -1 | -3 | 3 | -6 | nt

Bioassay records deposited in PubChem BioAssay by The Scripps Research Institute Molecular Screening Center.
